As a reminder, the IC50 is the concentration that inhibits the measured activity by half. A word on the Ki: it is the equilibrium dissociation constant of an inhibitor or competing ligand from its target. A higher Ki goes with lower affinity. By Kd is commonly meant the equilibrium constant for the complex coming apart.

Where two headings read alike, the source gives them in different places.

Results on five molecules are retold here after paper PMC5634614 (Molecular imaging and biology : MIB : the official …, 2017).

One data set in a line: Plasma protein binding. Type of data set: in vitro ADME.
The target of data set [1] is T1, TSPO (Rattus norvegicus, UniProt P16257). Kind of data set: Radioligand displacement of [3H]PK11195 in C6 glioma cell lysate. It counts as binding. The note with it: for TSPO binding affinity, fold greater than 1 (DPA-714): relative to 1 (DPA-714); for TSPO binding affinity, fold greater than 2 (VUIIS1008): relative to 2. Background: Loss of bound radioactivity is the signal in a displacement assay; it reports binding, not function.

The target of data set [2] is mitochondrial TSPO (mTSPO) (Mus musculus, UniProt P50637). Kind of data set: 2D 1H-15N HSQC NMR titration of TSPO with ligands. Type of data set: binding. The note with it: 5.0 mM ligand, 0.2 mM TSPO in DPC. In outline: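 15N-labeled mitochondrial TSPO was expressed in E. coli BL21(DE3) in M9 minimal medium, then solubilized and purified in DPC detergent. 2D 1H-15N HSQC spectra were recorded with and without ligand (5.0 mM) on an 800-MHz spectrometer at 42 °C. Samples held 0.2 mM TSPO in ~2 % (w/v) DPC, 25 mM MES pH 6.0 and 100 mM NaCl.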

Data set [3] addresses T1, TSPO. The note with it: ref [18], [19], cited from earlier work.
Data set [4] deals with C6-2B mitochondria (rat glioma). The note with it: C6-2B mitochondria (rat glioma) with [3H]PK11195; ref [28]; cited from earlier work.
In data set [5] the target is T1, TSPO. The note with it: n = 5, prior study, ref [18], [19], cited from earlier work.

For the molecule `CCc1cc(C)nc2c(CC(=O)N(CC)CC)c(-c3ccc(OCCF)cc3)nn12` [3A, N,N-diethyl-2-(7-ethyl-2-(4-(2-fluoroethoxy)-phenyl)-5-methylpyrazolo[1,5-a]pyrimidin-3-yl)acetamide], in “Plasma protein binding”, the “unbound fraction compared with DPA-714” value is “lower unbound fraction than DPA-714”. Also, at TSPO [1], the IC50 was found to be 14.4 pM; the Ki was 7.04 pM; the “TSPO binding affinity, fold greater than 1 (DPA-714)” value is on record as 500 fold; the “TSPO binding affinity, fold greater than 2 (VUIIS1008)” value was found to be 20 fold. In addition, the “TSPO binding affinity, fold greater than 1 (DPA-714)” value on TSPO [1] (listed as VUIIS1009A) is on record as “approximately 500 fold”.
For the molecule `CCc1cc(C)n2nc(-c3ccc(OCCF)cc3)c(CC(=O)N(CC)CC)c2n1` [3B, N,N-diethyl-2-(5-ethyl-2-(4-(2-fluoroethoxy)phenyl)-7-methylpyrazolo[1,5-a]pyrimidin-3-yl)acetamide], in the data set “Plasma protein binding”, the “unbound fraction compared with DPA-714” value is recorded as “lower unbound fraction than DPA-714” and the “unbound fraction, difference compared with 3A” value amounted to 0.54%. Also, the “saturation of ligand-bound state of TSPO (HSQC)” value in data set [2] was “completely saturated the ligand-bound state”. For the same molecule, at TSPO [1], the IC50 amounted to 19.4 pM; affinity was put at a Ki of 9.47 pM; the “TSPO binding affinity, fold greater than 1 (DPA-714)” value is recorded as 500 fold; the “TSPO binding affinity, fold greater than 2 (VUIIS1008)” value was found to be 20 fold. Besides, the “TSPO binding affinity, fold greater than 1 (DPA-714)” value at TSPO [1] (listed as VUIIS1009B) is listed as “approximately 500 fold”.
For the molecule `CCc1cc(CC)n2nc(-c3ccc(OCCF)cc3)c(CC(=O)N(CC)CC)c2n1` [VUIIS1008], at TSPO [3] (previously reported), the IC50 was 300 pM.
Take `CCC(C)N(C)C(=O)c1cc2ccccc2c(-c2ccccc2Cl)n1` (stereo not shown) [[^3H]PK11195]: in data set [4], the Kd was 5730 ± 2380 pM.
For the molecule `CCc1cc(CC)n2nc(-c3ccc(OCC[18F])cc3)c(CC(=O)N(CC)CC)c2n1` [[^18F]VUIIS1008, 2-(5,7-diethyl-2-(4-(2-[(18)F]fluoroethoxy)phenyl)pyrazolo[1,5-a]pyrimidin-3-yl)-N,N-diethylacetamide], on TSPO [5] (brain), the “VT (total distribution volume from kinetic parameters)” value is on record as 4.210 ± 1.612, the k1 is on record as 0.881 ±0.392, the k1/k2 is 0.855 ± 0.325 and the k2 is given as 2.078 ± 1.666. In addition, at TSPO [5] (brain), the k3 was 0.172 ± 0.070; the “k3/k4 (binding potential, BPND)” value is recorded as 4.435 ± 1.387; the k4 was 0.037 ± 0.004. Further, on TSPO [5] (tumor), the “VT (total distribution volume from kinetic parameters)” value is on record as 25.224 ± 10.035, the k1 is listed as 0.709 ± 0.306, the k1/k2 is 1.902 ± 0.816 and the k2 was 0.442 ± 0.101. At TSPO [5] (tumor), the k3 is reported as 0.113 ±0.013; the “k3/k4 (binding potential, BPND)” value is reported as 12.634 ± 1.406; the k4 is 0.009 ± 0.002. Further, at TSPO [3] (prior studies), the “enhancement in TSPO affinity compared to 1” value was 36 fold.
